In ChEMBL document CHEMBL4002548 (Eur J Med Chem, 2017):
Values belong to the molecule of their own block, whether it stands above or below them.

How the values were obtained:
[1] = target: Vascular endothelial growth factor receptor 2 (Homo sapiens, UniProt P35968); experiment: Inhibition of recombinant KDR (unknown origin) using poly (Glu, Tyr) 4:1 after 60 mins by ELISA method
KG-1 = experiment: Antiproliferative activity against FGFR1-translocated human KG1 cells after 72 hrs by CCK8/SRB assay; assay type: functional, cell-based; settings: KG-1, 72 h
In short: (§1)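 Cells seeded, then exposed next day to a range of compound concentrations for 72 h. Proliferation read by sulforhodamine B or CCK-8. IC50 obtained by four-parameter concentration–response curve fitting from two separate experiments. BaF3 lines stably express constitutively active TEL-FGFR4, TEL-KDR, CCDC6-RET or CCDC6-RET-V804M.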

[2] = target: T1, Fibroblast growth factor receptor 1 (Homo sapiens, UniProt P11362); experiment: Inhibition of recombinant FGFR1 (unknown origin) using poly (Glu, Tyr) 4:1 after 60 mins by ELISA method
Target sequence in this assay (P11362 whole entry): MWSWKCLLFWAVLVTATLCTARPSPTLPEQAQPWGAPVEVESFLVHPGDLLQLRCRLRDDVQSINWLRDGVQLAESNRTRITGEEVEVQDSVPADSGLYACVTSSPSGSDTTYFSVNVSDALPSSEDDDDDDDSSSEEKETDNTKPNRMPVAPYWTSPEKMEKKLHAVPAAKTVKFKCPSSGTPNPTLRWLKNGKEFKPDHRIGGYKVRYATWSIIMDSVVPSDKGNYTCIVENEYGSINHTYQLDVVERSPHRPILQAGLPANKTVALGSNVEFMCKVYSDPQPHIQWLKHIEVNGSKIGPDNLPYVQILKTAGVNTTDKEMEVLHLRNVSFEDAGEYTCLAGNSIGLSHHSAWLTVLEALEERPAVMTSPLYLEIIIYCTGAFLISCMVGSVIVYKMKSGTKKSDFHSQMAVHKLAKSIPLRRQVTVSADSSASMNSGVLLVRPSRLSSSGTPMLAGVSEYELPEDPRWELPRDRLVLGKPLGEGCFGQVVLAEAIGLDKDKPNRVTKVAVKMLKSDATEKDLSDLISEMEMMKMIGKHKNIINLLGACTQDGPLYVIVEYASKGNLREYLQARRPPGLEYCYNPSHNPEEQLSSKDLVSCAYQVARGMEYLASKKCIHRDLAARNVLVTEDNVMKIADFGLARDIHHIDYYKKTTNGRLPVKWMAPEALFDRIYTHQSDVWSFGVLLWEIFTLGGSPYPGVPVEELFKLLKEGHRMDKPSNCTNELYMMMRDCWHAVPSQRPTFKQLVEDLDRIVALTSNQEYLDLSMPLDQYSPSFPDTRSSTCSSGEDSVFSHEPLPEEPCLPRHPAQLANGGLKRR

SNU-16 [3] = experiment: Antiproliferative activity against FGFR2-amplified human SNU16 cells after 72 hrs by CCK8/SRB assay; assay type: functional, cell-based; settings: SNU-16, 72 h; in short: as §1
BaF3 [4] = experiment: Antiproliferative activity against mouse BAF3 cells expressing CCDC6-RET […] mutant after 72 hrs by CCK8/SRB assay; assay type: functional, cell-based; settings: BaF3, 72 h; in short: as §1
[5] = Inhibition of recombinant RET […] mutant (unknown origin) using poly (Glu,Tyr) 4:1 as substrate after 60 mins by ELISA; set-up: species or system Homo sapiens
In short: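 Poly(Glu,Tyr) 4:1 pre-coated at 20 µg/mL as substrate. Reaction with 10 µmol/L ATP in HEPES pH 7.4 buffer containing MgCl2, MnCl2, Na3VO4 and DTT; compound in 1% DMSO, with 1% DMSO as negative control; started by adding kinase. Run 60 min at 37 °C. Phosphotyrosine detected with PY99 and HRP anti-mouse IgG, o-phenylenediamine colour read at 490 nm. IC50 from inhibition curves, two separate experiments.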

NCI-H1581 [6] = experiment: Antiproliferative activity against FGFR1-amplified human NCI-H1581 cells after 72 hrs by CCK8/SRB assay; settings: NCI-H1581, 72 h
RT-112 = experiment: Antiproliferative activity against FGFR3-amplified human RT112 cells after 72 hrs by CCK8/SRB assay; assay type: functional, cell-based; settings: RT-112, 72 h; in short: as §1
SNU-16 [7] = experiment: Antitumor activity against FGFR2-amplified human SNU16 cells xenografted in nude mouse assessed as tumor growth inhibition at 30 mg/kg, po qd administered for 18 days and measured on day 18 post last dose relative to vehicle-treated control; assay type: functional; settings: SNU-16, po, 432 h, read-out: TGI
In short: (§2)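 Male nude mice, 4-6 weeks old, kept under SPF conditions. Tumours grown s.c. from 5×10^6 cells, then passaged as 1 mm³ fragments by trocar. Randomised at 120–150 mm³ (n=6 treated, 12 vehicle). Compound given orally once daily, 10 days for NCI-H1581 and 18 days for SNU16. Calipers twice weekly; V = L×W²/2. TGI taken on final day from volume change versus vehicle.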

NCI-H1581 [8] = experiment: Antitumor activity against FGFR1-amplified human NCI-H1581 cells xenografted in nude mouse assessed as tumor growth inhibition at 20 mg/kg, po qd administered for 10 days and measured on day 10 post last dose relative to vehicle-treated control; assay type: functional; settings: 240 h, read-out: TGI; in short: as §2
[9] = target: Epidermal growth factor receptor (Homo sapiens, UniProt P00533); experiment: Inhibition of recombinant EGFR (unknown origin) using poly (Glu,Tyr) 4:1 as substrate after 60 mins by ELISA
[10] = target: Platelet-derived growth factor receptor alpha (Homo sapiens, UniProt P16234); experiment: Inhibition of recombinant PDGFRalpha (unknown origin) using poly (Glu,Tyr) 4:1 as substrate after 60 mins by ELISA
[11] = target: Proto-oncogene tyrosine-protein kinase Src (Homo sapiens, UniProt P12931); experiment: Inhibition of recombinant c-Src (unknown origin) using poly (Glu,Tyr) 4:1 as substrate after 60 mins by ELISA
[12] = target: T1, Fibroblast growth factor receptor 1; experiment: Inhibition of FGFR1 in FGFR1 translocated human KG1 cells assessed as suppression of phosphorylated ERK after 2 hrs by Western blot analysis
In short: (§3)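 KG1 cells treated with a range of compound concentrations for 2 h at 37 °C, then lysed in 1× SDS sample buffer. Lysates resolved by SDS–PAGE and blotted. Probes: phospho-FGFR1, FGFR, phospho-PLCγ, PLCγ, phospho-ERK1/2, ERK1/2, with GAPDH as loading control. Detection by HRP secondary and enhanced chemiluminescence.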
Target sequence in this assay (P11362 22-822 limits assumed): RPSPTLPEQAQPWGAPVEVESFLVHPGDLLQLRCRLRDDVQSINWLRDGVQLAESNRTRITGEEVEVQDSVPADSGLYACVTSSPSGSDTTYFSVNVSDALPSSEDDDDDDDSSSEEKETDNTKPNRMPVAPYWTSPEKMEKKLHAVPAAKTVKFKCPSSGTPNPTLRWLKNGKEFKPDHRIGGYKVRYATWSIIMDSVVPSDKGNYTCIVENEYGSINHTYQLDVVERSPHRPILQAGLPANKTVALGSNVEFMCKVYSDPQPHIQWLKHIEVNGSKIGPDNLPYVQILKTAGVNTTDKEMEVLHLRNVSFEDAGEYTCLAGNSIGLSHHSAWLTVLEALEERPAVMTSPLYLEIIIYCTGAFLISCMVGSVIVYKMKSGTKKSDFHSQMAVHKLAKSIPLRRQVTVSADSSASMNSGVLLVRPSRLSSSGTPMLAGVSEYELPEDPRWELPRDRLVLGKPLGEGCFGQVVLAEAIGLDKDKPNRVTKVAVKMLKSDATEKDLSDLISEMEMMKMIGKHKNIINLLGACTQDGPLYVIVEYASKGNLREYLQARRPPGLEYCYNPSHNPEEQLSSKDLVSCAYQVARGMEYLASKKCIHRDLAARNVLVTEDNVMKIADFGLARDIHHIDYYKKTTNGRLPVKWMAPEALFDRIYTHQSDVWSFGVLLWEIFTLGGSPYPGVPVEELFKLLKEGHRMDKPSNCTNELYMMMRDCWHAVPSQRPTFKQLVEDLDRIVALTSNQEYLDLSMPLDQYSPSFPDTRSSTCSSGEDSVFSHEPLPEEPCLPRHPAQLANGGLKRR

BaF3 [13] = experiment: Antiproliferative activity against mouse BAF3 cells expressing TEL-FGFR4 fusion protein after 72 hrs by CCK8/SRB assay; assay type: functional, cell-based; settings: BaF3, 72 h; in short: as §1
[14] = target: Fibroblast growth factor receptor 3 (Homo sapiens, UniProt P22607); experiment: Inhibition of recombinant FGFR3 (unknown origin) using poly (Glu,Tyr) 4:1 as substrate after 60 mins by ELISA
[15] = target: Platelet-derived growth factor receptor beta (Homo sapiens, UniProt P09619); experiment: Inhibition of recombinant PDGFRbeta (unknown origin) using poly (Glu,Tyr) 4:1 as substrate after 60 mins by ELISA
[16] = target: Tyrosine-protein kinase ABL1 (Homo sapiens, UniProt P00519); experiment: Inhibition of recombinant ABL (unknown origin) using poly (Glu,Tyr) 4:1 as substrate after 60 mins by ELISA
BaF3 [17] = experiment: Antiproliferative activity against mouse BAF3 cells expressing TEL-KDR fusion protein after 72 hrs by CCK8/SRB assay; assay type: functional, cell-based; settings: BaF3, 72 h; in short: as §1
[18] = target: Fibroblast growth factor receptor 4 (Homo sapiens, UniProt P22455); experiment: Inhibition of recombinant FGFR4 (unknown origin) using poly (Glu,Tyr) 4:1 as substrate after 60 mins by ELISA
[19] = target: T1, Fibroblast growth factor receptor 1; experiment: Inhibition of FGFR1 phosphorylation in FGFR1 translocated human KG1 cells after 2 hrs by Western blot method; in short: as §3
Target sequence in this assay (P11362 22-822 limits assumed): as above

[20] = AUC (0 to 24 hrs) in mouse at 10 mg/kg, po; assay type: ADME, organism-based; set-up: time < 24 hr, dose 10 mg/kg, route oral; settings: in vivo
[21] = target: Fibroblast growth factor receptor 2 (Homo sapiens, UniProt P21802); experiment: Inhibition of recombinant FGFR2 (unknown origin) using poly (Glu,Tyr) 4:1 as substrate after 60 mins by ELISA
[22] = target: T1, Fibroblast growth factor receptor 1; experiment: Inhibition of FGFR1 in FGFR1 translocated human KG1 cells assessed as suppression of PLCgamma phosphorylation after 2 hrs by Western blot analysis; in short: as §3
Target sequence in this assay (P11362 22-822 limits assumed): as above

SNU-16 [23] = experiment: Antitumor activity against FGFR2-amplified human SNU16 cells xenografted in nude mouse assessed as tumor growth inhibition at 20 mg/kg, po qd administered for 18 days and measured on day 18 post last dose relative to vehicle-treated control; assay type: functional; settings: SNU-16, po, 432 h, read-out: TGI; in short: as §2
[24] = target: Vascular endothelial growth factor receptor 1 (Homo sapiens, UniProt P17948); experiment: Inhibition of recombinant VEGFR1 (unknown origin) using poly (Glu,Tyr) 4:1 as substrate after 60 mins by ELISA
NCI-H1581 [25] = experiment: Antitumor activity against FGFR1-amplified human NCI-H1581 cells xenografted in nude mouse assessed as tumor growth inhibition at 5 mg/kg, po qd administered for 10 days and measured on day 10 post last dose relative to vehicle-treated control; assay type: functional; settings: 240 h, read-out: TGI; in short: as §2
[26] = target: Proto-oncogene tyrosine-protein kinase receptor Ret (Homo sapiens, UniProt P07949); experiment: Inhibition of recombinant RET (unknown origin) using poly (Glu,Tyr) 4:1 as substrate after 60 mins by ELISA
BaF3 [27] = experiment: Antiproliferative activity against mouse BAF3 cells expressing CCDC6-RET fusion protein after 72 hrs by CCK8/SRB assay; assay type: functional, cell-based; settings: BaF3, 72 h; in short: as §1

Chain of Vascular endothelial growth factor receptor 2 (P35968 whole entry): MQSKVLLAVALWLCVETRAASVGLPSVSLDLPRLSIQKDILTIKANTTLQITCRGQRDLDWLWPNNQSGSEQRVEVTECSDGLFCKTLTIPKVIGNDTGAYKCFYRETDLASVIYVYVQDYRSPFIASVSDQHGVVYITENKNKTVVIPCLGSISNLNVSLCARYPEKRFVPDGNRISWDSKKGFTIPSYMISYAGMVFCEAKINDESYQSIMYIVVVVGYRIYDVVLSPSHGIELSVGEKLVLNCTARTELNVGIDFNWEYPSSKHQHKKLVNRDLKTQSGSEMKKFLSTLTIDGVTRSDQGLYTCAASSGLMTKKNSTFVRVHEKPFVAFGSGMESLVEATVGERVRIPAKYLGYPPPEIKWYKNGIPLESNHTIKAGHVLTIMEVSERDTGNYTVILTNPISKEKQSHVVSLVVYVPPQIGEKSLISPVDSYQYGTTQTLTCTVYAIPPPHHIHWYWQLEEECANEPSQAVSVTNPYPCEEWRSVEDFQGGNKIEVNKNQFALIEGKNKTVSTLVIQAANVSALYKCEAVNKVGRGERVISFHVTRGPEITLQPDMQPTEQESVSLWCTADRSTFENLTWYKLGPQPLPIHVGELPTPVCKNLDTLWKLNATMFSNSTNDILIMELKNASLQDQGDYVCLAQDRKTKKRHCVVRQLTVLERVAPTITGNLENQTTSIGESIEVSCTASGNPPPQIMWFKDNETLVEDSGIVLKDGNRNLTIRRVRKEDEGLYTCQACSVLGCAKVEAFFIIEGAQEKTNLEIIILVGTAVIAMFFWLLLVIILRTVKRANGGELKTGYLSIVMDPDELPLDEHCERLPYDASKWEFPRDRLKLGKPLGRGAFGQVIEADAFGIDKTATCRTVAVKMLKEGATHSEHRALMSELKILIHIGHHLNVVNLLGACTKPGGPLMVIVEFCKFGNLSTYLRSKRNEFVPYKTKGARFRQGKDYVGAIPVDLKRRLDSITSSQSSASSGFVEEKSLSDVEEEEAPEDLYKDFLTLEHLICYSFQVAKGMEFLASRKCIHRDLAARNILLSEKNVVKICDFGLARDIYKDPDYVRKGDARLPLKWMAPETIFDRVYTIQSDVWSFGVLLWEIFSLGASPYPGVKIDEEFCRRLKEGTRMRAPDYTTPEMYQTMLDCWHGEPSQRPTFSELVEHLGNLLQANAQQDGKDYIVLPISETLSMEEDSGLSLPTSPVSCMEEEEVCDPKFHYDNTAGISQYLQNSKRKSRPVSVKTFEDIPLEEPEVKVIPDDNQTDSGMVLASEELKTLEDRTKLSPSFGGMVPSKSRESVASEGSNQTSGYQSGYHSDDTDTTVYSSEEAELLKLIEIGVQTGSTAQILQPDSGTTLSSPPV
Chain of Platelet-derived growth factor receptor alpha (P16234 whole entry): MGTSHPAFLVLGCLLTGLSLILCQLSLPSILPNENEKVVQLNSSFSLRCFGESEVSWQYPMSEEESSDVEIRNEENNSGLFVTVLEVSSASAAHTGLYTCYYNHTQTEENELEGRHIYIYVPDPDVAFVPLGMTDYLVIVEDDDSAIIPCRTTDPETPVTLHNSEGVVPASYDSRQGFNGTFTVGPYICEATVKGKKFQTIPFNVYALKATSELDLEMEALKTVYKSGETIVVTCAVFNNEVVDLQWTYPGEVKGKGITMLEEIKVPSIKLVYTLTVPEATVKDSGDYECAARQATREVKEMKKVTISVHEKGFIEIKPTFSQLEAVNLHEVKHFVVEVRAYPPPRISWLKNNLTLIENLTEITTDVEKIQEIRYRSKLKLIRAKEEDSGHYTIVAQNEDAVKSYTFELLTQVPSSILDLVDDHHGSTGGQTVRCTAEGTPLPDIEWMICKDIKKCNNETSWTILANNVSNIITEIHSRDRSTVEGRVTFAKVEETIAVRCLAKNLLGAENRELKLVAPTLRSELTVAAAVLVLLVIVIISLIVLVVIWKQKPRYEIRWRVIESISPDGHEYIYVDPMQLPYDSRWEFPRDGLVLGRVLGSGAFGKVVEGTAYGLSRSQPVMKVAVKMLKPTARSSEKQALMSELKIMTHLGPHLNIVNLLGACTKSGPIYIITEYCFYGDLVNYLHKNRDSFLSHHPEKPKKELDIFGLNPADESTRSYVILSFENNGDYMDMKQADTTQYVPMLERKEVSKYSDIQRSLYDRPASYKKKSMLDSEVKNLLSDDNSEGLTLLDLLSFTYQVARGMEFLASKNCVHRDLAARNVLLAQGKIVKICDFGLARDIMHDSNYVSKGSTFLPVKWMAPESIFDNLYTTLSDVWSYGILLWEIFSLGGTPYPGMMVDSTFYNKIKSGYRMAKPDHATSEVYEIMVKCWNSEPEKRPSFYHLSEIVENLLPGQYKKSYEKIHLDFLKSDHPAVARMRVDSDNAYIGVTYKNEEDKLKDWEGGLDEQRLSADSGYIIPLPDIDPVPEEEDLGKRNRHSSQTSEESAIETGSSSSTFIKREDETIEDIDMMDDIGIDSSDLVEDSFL
Chain of Fibroblast growth factor receptor 2 (P21802 whole entry): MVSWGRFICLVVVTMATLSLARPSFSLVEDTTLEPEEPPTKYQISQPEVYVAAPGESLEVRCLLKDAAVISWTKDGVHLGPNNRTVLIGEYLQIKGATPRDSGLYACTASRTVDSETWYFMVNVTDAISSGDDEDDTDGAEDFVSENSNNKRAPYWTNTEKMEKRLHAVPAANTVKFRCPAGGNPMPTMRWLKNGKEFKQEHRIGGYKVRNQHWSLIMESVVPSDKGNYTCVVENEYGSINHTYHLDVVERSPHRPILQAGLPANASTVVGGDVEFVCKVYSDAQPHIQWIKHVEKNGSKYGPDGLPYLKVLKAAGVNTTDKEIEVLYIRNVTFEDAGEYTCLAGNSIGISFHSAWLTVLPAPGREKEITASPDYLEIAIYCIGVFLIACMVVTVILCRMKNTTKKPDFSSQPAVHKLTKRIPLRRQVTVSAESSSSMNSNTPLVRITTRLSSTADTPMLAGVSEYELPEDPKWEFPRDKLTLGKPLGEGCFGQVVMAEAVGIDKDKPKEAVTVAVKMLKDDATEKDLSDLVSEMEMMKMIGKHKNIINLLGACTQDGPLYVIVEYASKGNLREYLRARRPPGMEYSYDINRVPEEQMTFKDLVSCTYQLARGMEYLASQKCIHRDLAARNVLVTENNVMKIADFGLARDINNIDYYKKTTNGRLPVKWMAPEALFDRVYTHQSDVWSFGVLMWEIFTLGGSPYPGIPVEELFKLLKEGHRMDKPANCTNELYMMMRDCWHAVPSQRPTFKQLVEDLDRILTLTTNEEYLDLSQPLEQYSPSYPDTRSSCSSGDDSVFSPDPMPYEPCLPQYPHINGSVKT

Compound: COc1ccc(C(=O)Nc2ccc(CN3CCN(C)CC3)c(C(F)(F)F)c2)cc1C#Cc1cncc2ccccc12
IC50 (KG-1): > 500 nM

Compound: Cc1ccc(C(=O)Nc2ccc(CN3CCN(C)CC3)c(C(F)(F)F)c2)cc1C#Cc1cnc2cccnn12 [PONATINIB]
IC50 (SNU-16 [3]): 33.6 nM | IC50 (BaF3 [4]): 71.5 nM | IC50 (KG-1): 17.2 nM | IC50 [5]: 1.9 nM | IC50 (NCI-H1581 [6]): 194 nM | IC50 (RT-112): 736 nM | inhibition in vivo at 30 mg/kg (SNU-16 [7]): 75.3%

Compound: CN1CCN(Cc2ccc(NC(=O)c3cc(C#Cc4cncc5ccccc45)ccn3)cc2C(F)(F)F)CC1
IC50 (KG-1): > 500 nM

Compound: Cc1ccc(C(=O)Nc2ccc(CN3CCN(C)CC3)c(C(F)(F)F)c2)cc1C#Cc1cncc(N2CCOCC2)c1
IC50 [1]: 89.9 nM | IC50 (KG-1): 24.3 nM

Compound: Cc1ccc(C(=O)Nc2ccc(CN3CCN(C)CC3)c(C(F)(F)F)c2)cc1C#Cc1cncc(NC(C)C)c1
IC50 [1]: 59.9 nM | IC50 (KG-1): 84.5 nM

Compound: Cc1ccc(C(=O)Nc2ccc(CN3CCN(C)CC3)c(C(F)(F)F)c2)cc1C#Cc1cncc(N2CCCC2)c1
IC50 [1]: 108 nM | IC50 (KG-1): 119 nM

Compound: CN1CCN(Cc2ccc(NC(=O)c3ccnc(C#Cc4cncc5ccccc45)n3)cc2C(F)(F)F)CC1
IC50 (KG-1): > 500 nM

Compound: Cc1ccc(C(=O)Nc2ccc(CN3CCN(C)CC3)c(C(F)(F)F)c2)cc1C#Cc1cncc(N2CCN(C)CC2)c1
IC50 [1]: 21.8 nM | IC50 [2]: 5.7 nM | IC50 (KG-1): 21.7 nM

Compound: COc1cc(CCc2cc(NC(=O)c3ccc(N4C[C@@H](C)N[C@@H](C)C4)cc3)n[nH]2)cc(OC)c1 [FEXAGRATINIB]
inhibition in vivo at 20 mg/kg (NCI-H1581 [8]): 79.5%

Compound: CN1CCN(Cc2ccc(NC(=O)c3ccc(Cl)c(C#Cc4cncc(N5CCOCC5)c4)c3)cc2C(F)(F)F)CC1
IC50 (SNU-16 [3]): 26.4 nM | IC50 [1]: 48.7 nM | IC50 (BaF3 [4]): 33.4 nM | IC50 [9]: > 100 nM | IC50 [2]: 0.5 nM | IC50 [10]: 5.6 nM | IC50 [11]: 10.8 nM | inhibition [12]: Dose-dependent effect | IC50 (BaF3 [13]): 131 nM | IC50 (KG-1): 7.5 nM | inhibition in vivo at 20 mg/kg (NCI-H1581 [8]): 73.4% | IC50 [5]: 7.5 nM | IC50 [14]: 1 nM | IC50 [15]: 5.5 nM | IC50 [16]: 23.2 nM | IC50 (BaF3 [17]): 489 nM | IC50 [18]: 5.5 nM | inhibition [19]: Dose-dependent effect | AUC(0-t) at 24 h [20]: 11400 ng·h/mL | IC50 (NCI-H1581 [6]): 57 nM | IC50 [21]: 0.3 nM | inhibition [22]: Dose-dependent effect | IC50 (RT-112): 514 nM | inhibition in vivo at 20 mg/kg (SNU-16 [23]): 93.9% | IC50 [24]: 62.7 nM | inhibition in vivo at 5 mg/kg (NCI-H1581 [25]): 8.3% | IC50 [26]: 1.3 nM | IC50 (BaF3 [27]): 37.2 nM

Compound: CCN(CC)c1cncc(C#Cc2cc(C(=O)Nc3ccc(CN4CCN(C)CC4)c(C(F)(F)F)c3)ccc2C)c1
IC50 [1]: 105 nM | IC50 (KG-1): 58.3 nM

Now from value to molecule, other results behind:

IC50 [1]: 91.4 nM
Compound: CN1CCN(Cc2ccc(NC(=O)c3ccc(Cl)c(C#Cc4cncc5ccccc45)c3)cc2C(F)(F)F)CC1
IC50 (KG-1): 88.2 nM

IC50 [1]: 110 nM | IC50 [2]: 12.8 nM
Compound: COc1cncc(C#Cc2cc(C(=O)Nc3ccc(CN4CCN(C)CC4)c(C(F)(F)F)c3)ccc2C)c1
IC50 (KG-1): 125 nM

IC50 [2]: > 100 nM
Compound: CN1CCN(Cc2ccc(NC(=O)c3ccc(C(F)(F)F)c(C#Cc4cncc5ccccc45)c3)cc2C(F)(F)F)CC1
IC50 (KG-1): > 500 nM

IC50 [1]: 2.6 nM
Compound: CN1CCN(Cc2ccc(NC(=O)c3cncc(C#Cc4cncc5ccccc45)c3)cc2C(F)(F)F)CC1
IC50 (KG-1): > 500 nM

IC50 [1]: 5.5 nM
Compound: CN1CCN(Cc2ccc(NC(=O)c3ccc(F)c(C#Cc4cncc5ccccc45)c3)cc2C(F)(F)F)CC1
IC50 (KG-1): 27.8 nM

IC50 [1]: > 100 nM
Compound: Cc1ccc(C(=O)Nc2ccc(CN3CCN(C)CC3)c(C(F)(F)F)c2)cc1C#Cc1cncc2[nH]ccc12
IC50 (KG-1): 490 nM

IC50 [2]: > 100 nM
Compound: CC(C)c1ccc(C(=O)Nc2ccc(CN3CCN(C)CC3)c(C(F)(F)F)c2)cc1C#Cc1cncc2ccccc12

IC50 [1]: 63.5 nM
Compound: Cc1ccc(C(=O)Nc2ccc(CN3CCN(C)CC3)c(C(F)(F)F)c2)cc1C#Cc1cncc2c1ccn2C
IC50 (KG-1): 10 nM

IC50 [1]: 79.1 nM | IC50 [2]: 1.2 nM
Compound: Cc1ccc(C(=O)Nc2ccc(CN3CCN(C)CC3)c(C(F)(F)F)c2)cc1C#Cc1cncc2ccccc12
IC50 (KG-1): 175 nM

IC50 [2]: > 100 nM
Compound: CN1CCN(Cc2ccc(NC(=O)c3cccc(C#Cc4cncc5ccccc45)n3)cc2C(F)(F)F)CC1

IC50 [1]: 6.5 nM
Compound: CN1CCN(Cc2ccc(NC(=O)c3ccnc(C#Cc4cncc5ccccc45)c3)cc2C(F)(F)F)CC1
IC50 (KG-1): 427 nM

IC50 [1]: 2.5 nM
Compound: CN1CCN(Cc2ccc(NC(=O)c3cccc(C#Cc4cncc5ccccc45)c3)cc2C(F)(F)F)CC1
IC50 (KG-1): 67.6 nM
